Source: ChEMBL document CHEMBL1144532, “Antiprotozoal and antimicrobial activities of O-alkylated and formylated acylphloroglucinols” (Bioorg Med Chem, 2007)
Values after ≈ are worked out from the molar mass of the structure shown. Active and inactive are the calls of the source. The rule behind the calls is not given here.

Assays:
Leishmania donovani [1] = test: Antileishmanial activity against Leishmania donovani promastigotes after 48 hrs at 40 ug/mL by Alamar blue assay; type: functional, organism-based
Vero [2] = test: Cytotoxicity against Vero cells up to 23.8 ug/mL by neutral red assay; type: cell-based; conditions: chlorocebus sabaeus
LLC-PK1 [3] = test: Cytotoxicity against LLC-PK1 cells up to 23.8 ug/mL by neutral red assay; type: cell-based, Sus scrofa; conditions: pig
Leishmania donovani [4] = test: Antileishmanial activity against Leishmania donovani promastigotes after 48 hrs by Alamar blue assay; type: functional, organism-based
In short: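 L. donovani promastigotes grown in RPMI 1640 + 10% fetal calf serum at 26 °C; 3-day culture diluted to 5 × 10^5/mL, drug dilutions made directly in suspension, 48 h at 26 °C. Alamar blue fluorescence 544 nm ex/590 nm em; IC50 and IC90 from percent growth vs concentration curves.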

Candida albicans [5] = test: Antifungal activity against Candida albicans; type: functional, organism-based
In short: (§1)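 Samples in DMSO serially diluted in 0.9% saline, tested in duplicate; inocula set against 0.5 McFarland standard (absorbance 630 nm) and diluted in broth to recommended levels. Growth, solvent and media controls included. Read at 630 nm, or fluorescence 544ex/590em for M. intracellulare (modified Alamar Blue), before and after incubation; IC50 from percent growth versus concentration.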

Staphylococcus aureus = test: Antibacterial activity against methicillin-resistant Staphylococcus aureus at 20 ug/mL; type: functional, organism-based
In short: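 Samples in DMSO, serially diluted in 0.9% saline, tested in duplicate. Inoculum set against the 0.5 McFarland standard by absorbance at 630 nm, then diluted in broth. Growth, solvent and media controls included. Absorbance read at 630 nm before and after incubation. IC50 taken from percent growth versus concentration. Inactivity was scored at 20 µg/mL.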

Cryptococcus neoformans [6] = test: Antifungal activity against Cryptococcus neoformans; type: functional, organism-based; in short: as §1
Plasmodium falciparum [7] = test: Antimalarial activity against Plasmodium falciparum D6; type: functional, organism-based
In short: (§2)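 P. falciparum-infected erythrocytes at 2% parasitemia, 2% hematocrit in RPMI 1640 with 10% human serum and 60 µg/mL amikacin, exposed to serial dilutions 72 h at 37 °C under 90% N2/5% O2/5% CO2. Parasite LDH measured with Malstat reagent then NBT/PES, stopped with 5% acetic acid, A650; IC50 from dose–response. DMSO 0.25% vehicle.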

Plasmodium falciparum [8] = test: Antimalarial activity against Plasmodium falciparum W2; type: functional, organism-based; in short: as §2
[9] = system: Mycobacterium intracellulare; test: Antimicrobial activity against Mycobacterium intracellular; type: functional, organism-based; in short: as §1
Aspergillus fumigatus = test: Antifungal activity against Aspergillus fumigatus; type: functional, organism-based; in short: as §1
Vero [10] = test: Cytotoxicity against Vero cells by neutral red assay; type: cell-based; conditions: chlorocebus sabaeus
In short: (§3)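 Cells seeded 25,000/well, grown 24 h, then exposed to samples 48 h; viable cells quantified by neutral red uptake. IC50 taken from logarithmic plots of growth inhibition versus concentration; DMSO vehicle control.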

LLC-PK1 [11] = test: Cytotoxicity against LLC-PK1 cells by neutral red assay; type: cell-based; conditions: Sus scrofa; in short: as §3
Cryptococcus neoformans [12] = test: Antifungal activity against Cryptococcus neoformans at 20 ug/mL; type: functional, organism-based
Vero [13] = test: Cytotoxicity against Vero cells up to 4.76 ug/mL by neutral red assay; type: cell-based; conditions: chlorocebus sabaeus
LLC-PK1 [14] = test: Cytotoxicity against LLC-PK1 cells up to 4.76 ug/mL by neutral red assay; type: cell-based, Sus scrofa; conditions: pig
Candida albicans [15] = test: Antifungal activity against Candida albicans at 20 ug/mL; type: functional, organism-based

Row | SMILES | Activity (Leishmania donovani [1]) | Activity (Vero [2]) | Activity (LLC-PK1 [3]) | IC50 (Leishmania donovani [4]) [µg/mL] | IC90 (Leishmania donovani [4]) [µg/mL] | Activity (Staphylococcus aureus) | Activity (Plasmodium falciparum [7]) | Activity (Plasmodium falciparum [8]) | Activity [9] | Activity (Aspergillus fumigatus) | Activity (Cryptococcus neoformans [12]) | also measured
1 | C=CCOc1cc(O)c(C(C)=O)c(O)c1C=O | inactive | Not Active | Not Active |  |  |  |  |  |  |  |  | 
2 | C/C(=C\O)C(=O)c1c(O)cc(O)c(C=O)c1O |  | Not Active | Not Active | 29 (≈ 122 µM) | > 40 | inactive | inactive | inactive | inactive | inactive |  | IC50 (Candida albicans [5]): 2 µg/mL (≈ 8.4 µM); IC50 (Cryptococcus neoformans [6]): 2.5 µg/mL (≈ 10.5 µM)
3 | CC(=O)c1c(O)cc(OCCC(C)C)c(C=O)c1O |  | Not Active | Not Active | 7.8 (≈ 29.3 µM) | > 40 |  |  |  |  |  |  | 
4 | C=CCOc1cc(O)c(C(=O)CC(C)C)c(O)c1C(=O)CC(C)C |  | Not Active | Not Active | 14 (≈ 41.9 µM) | 36 (≈ 108 µM) |  |  |  |  |  |  | 
5 | CC(C)CCOc1cc(O)c(C(=O)CC(C)C)c(O)c1C(=O)CC(C)C |  | Not Active | Not Active | 24 (≈ 65.8 µM) | > 40 |  |  |  |  |  |  | 
6 | CC(C)CCOc1cc(O)c(C(=O)CC(C)C)c(O)c1C=O |  | Not Active | Not Active | 4.2 (≈ 13.6 µM) | > 40 |  |  |  |  |  |  | 
7 | C=CCOc1cc(O)c(C(=O)CC(C)C)c(O)c1C=O |  |  |  | 5.3 (≈ 19 µM) | 31 (≈ 111 µM) |  |  |  |  |  |  | IC50 (Vero [10]): 17 µg/mL (≈ 61.1 µM); IC50 (LLC-PK1 [11]): 9 µg/mL (≈ 32.3 µM)
8 | CC(=O)c1c(O)c(C)c(O)c(C=O)c1O | inactive |  |  |  |  | inactive | inactive | inactive | inactive | inactive | inactive | IC50 (Candida albicans [5]): 15 µg/mL (≈ 71.4 µM); Activity (Vero [13]): Not Active; Activity (LLC-PK1 [14]): Not Active
9 | CC(=O)c1c(O)cc(O)c(C=O)c1O | inactive |  |  |  |  | inactive | inactive | inactive | inactive | inactive | inactive | IC50 (Vero [10]): 17.5 µg/mL (≈ 89.2 µM); IC50 (LLC-PK1 [11]): 10 µg/mL (≈ 51 µM); Activity (Candida albicans [15]): inactive
10 | CCN(CC)CCCC(C)Nc1ccnc2cc(Cl)ccc12 (stereo not drawn) |  |  |  |  |  |  |  |  | inactive | inactive |  | 
11 | COc1cccc2c1C(=O)c1c(O)c3c(c(O)c1C2=O)C[C@@](O)(C(=O)CO)C[C@@H]3O[C@H]1C[C@H](N)[C@H](O)[C@H](C)O1 |  |  |  |  |  |  |  |  | inactive | inactive |  | 
12 | CC(C)CCc1c(O)c(C=O)c(O)c(C=O)c1O | inactive |  |  |  |  | inactive | inactive | inactive | inactive | inactive | inactive | Activity (Candida albicans [15]): inactive; Activity (Vero [13]): Not Active; Activity (LLC-PK1 [14]): Not Active
13 | CC(C)=CCc1c(O)c(C=O)c(O)c(C(=O)/C(C)=C/O)c1O |  |  |  |  | > 40 | inactive | inactive | inactive | inactive | inactive | inactive | IC50 (Vero [10]): 19 µg/mL (≈ 62 µM); IC50 (LLC-PK1 [11]): 14.5 µg/mL (≈ 47.3 µM); Activity (Candida albicans [15]): inactive
